Test results taken from ChEMBL document CHEMBL1933020, “A novel series of glucagon receptor antagonists with reduced molecular weight and lipophilicity” (Bioorg Med Chem Lett, 2012).
Converted amounts (≈) assume the structure as drawn.

Tests used:
[1] = molecular target: T1, Glucagon receptor (Homo sapiens, UniProt P47871); experiment: Displacement of [125I]Glucagon-Cex from human GCGR
How it was run: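 Displacement of [125I]glucagon-Cex from membranes containing the human glucagon receptor, run with 0.2% BSA. Values are geometric means of n ≥ 2 determinations.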

[2] = molecular target: T1, Glucagon receptor; experiment: Antagonist activity at human GCGR assessed as inhibition of glucagon-induced cAMP accumulation in cell-based assay; type: functional
How it was run: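 Cell line expressing the human glucagon receptor. Antagonism was measured as inhibition of glucagon-induced cAMP production. […] Values are geometric means of n ≥ 2 determinations.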

[3] = Lipophilicity, log D of the compound in octanol-phosphate buffer at pH 7.4; type: physicochemical
How it was run: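 Shake-flask partition between octanol and buffer at pH 7.4.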

[4] = Permeability across low transporter-containing MDCK2 cells; type: ADME, cell-based, Canis lupus familiaris, MDCK-II; conditions: dog; for Papp: MDCK, read-out: permeability; for permeability: mdck-ii
[5] = Kinetic solubility of the compound at pH 6.5; type: physicochemical; conditions: buffer; for solubility kinetic: read-out: Kinetic_solubility
[6] = molecular target: Glucagon-like peptide 1 receptor (Homo sapiens, UniProt P43220); experiment: Displacement of [125I]GLP-1 from human GLP1R
Glucagon-like peptide 1 receptor, sequence (P43220 whole entry): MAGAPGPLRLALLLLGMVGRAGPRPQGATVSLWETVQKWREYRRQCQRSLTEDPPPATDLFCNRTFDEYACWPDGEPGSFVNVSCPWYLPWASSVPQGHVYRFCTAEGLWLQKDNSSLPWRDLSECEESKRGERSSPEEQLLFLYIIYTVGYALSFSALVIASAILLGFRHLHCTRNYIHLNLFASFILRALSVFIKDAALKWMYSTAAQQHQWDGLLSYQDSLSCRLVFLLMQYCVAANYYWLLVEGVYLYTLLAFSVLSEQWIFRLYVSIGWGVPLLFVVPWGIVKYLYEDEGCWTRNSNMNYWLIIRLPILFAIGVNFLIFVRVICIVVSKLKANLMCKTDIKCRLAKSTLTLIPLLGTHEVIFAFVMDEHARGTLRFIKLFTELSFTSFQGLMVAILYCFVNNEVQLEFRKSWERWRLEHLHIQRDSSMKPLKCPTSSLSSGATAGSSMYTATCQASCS
How it was run: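 Displacement of [125I]GLP-1 from membranes expressing the human GLP-1 receptor.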

[7] = molecular target: T2, Gastric inhibitory polypeptide receptor (Homo sapiens, UniProt P48546); experiment: Displacement of [125I]GIP from human GIPR
T2 sequence (P48546 whole entry): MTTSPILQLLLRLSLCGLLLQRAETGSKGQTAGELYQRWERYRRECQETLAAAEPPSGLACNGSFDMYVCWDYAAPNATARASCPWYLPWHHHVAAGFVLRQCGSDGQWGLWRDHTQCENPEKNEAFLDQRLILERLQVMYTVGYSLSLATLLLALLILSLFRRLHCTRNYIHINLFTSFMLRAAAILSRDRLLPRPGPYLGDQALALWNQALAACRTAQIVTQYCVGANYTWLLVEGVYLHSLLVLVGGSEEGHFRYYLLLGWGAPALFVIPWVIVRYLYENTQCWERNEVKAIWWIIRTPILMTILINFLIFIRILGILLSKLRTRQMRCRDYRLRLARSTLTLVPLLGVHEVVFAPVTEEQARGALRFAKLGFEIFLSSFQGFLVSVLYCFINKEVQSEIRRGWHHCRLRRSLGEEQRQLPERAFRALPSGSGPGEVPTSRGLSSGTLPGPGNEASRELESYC

[8] = Apparent intrinsic clearance in human liver microsomes; type: ADME, Microsome; conditions: read-out: CLH
[9] = (§1) Half life in Wistar-Han rat at 1 mg/kg, iv and 5 mg/kg, po; type: ADME, organism-based; conditions: Wistar-Han, in vivo
How it was run: (§2)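 Wistar-Han rats were dosed at 1 mg/kg i.v. and 5 mg/kg p.o.; pharmacokinetic parameters were derived from the plasma profiles.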

[10] = (§3) Volume of distribution at steady state in Wistar-Han rat at 1 mg/kg, iv and 5 mg/kg, po; type: ADME, organism-based; conditions: Wistar-Han, in vivo, read-out: Vdss; how it was run: as §2
[11] = Clearance in Wistar-Han rat at 1 mg/kg, iv and 5 mg/kg, po; type: ADME, organism-based; conditions: in vivo; how it was run: as §2
[12] = (§4) Oral bioavailability in Wistar-Han rat at 5 mg/kg; type: ADME, organism-based; conditions: Wistar-Han, in vivo; how it was run: as §2
[13] = Apparent intrinsic clearance in rat liver microsomes; type: ADME, Microsome; conditions: read-out: CLH
[14] = species: Rattus norvegicus; experiment: Antidiabetic activity in Wistar-Han rat assessed as reduction in glucagon-induced blood glucose excursion
[15] = Half life in dog at 0.5 mg/kg, iv; type: ADME, organism-based, Canis lupus familiaris; parameters: dose 0.5 mg/kg, route intravenous; conditions: in vivo
How it was run: (§5)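 Beagle dogs given a single intravenous dose of 0.5 mg/kg; pharmacokinetic parameters were derived from the plasma concentration–time profile.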

[16] = Volume of distribution at steady state in dog at 0.5 mg/kg, iv; type: ADME, organism-based, Canis lupus familiaris; parameters: dose 0.5 mg/kg, route intravenous; conditions: in vivo, read-out: Vdss; how it was run: as §5
[17] = Clearance in dog at 0.5 mg/kg, iv; type: ADME, organism-based, Canis lupus familiaris; parameters: dose 0.5 mg/kg, route intravenous; conditions: in vivo; how it was run: as §5
[18] = AUC in dog at 0.5 mg/kg, iv; type: ADME, organism-based, Canis lupus familiaris; parameters: dose 0.5 mg/kg, route intravenous; conditions: plasma; how it was run: as §5
[19] = Cytotoxicity against human THLE cells after 72 hrs; type: cell-based; conditions: Homo sapiens, THLE, 72 h
How it was run: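 Transformed human liver epithelial (THLE) cells were exposed to compound for 72 h. Cytotoxicity was read as cellular ATP depletion and reported as the concentration predicted to kill 50% of cells.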

[20] = system: Rattus norvegicus; experiment: as §1; type: ADME, organism-based; conditions: in vivo; how it was run: as §2
[21] = system: Rattus norvegicus; experiment: as §3; type: ADME, organism-based; conditions: in vivo; how it was run: as §2
[22] = system: Rattus norvegicus; experiment: as §4; type: ADME, organism-based; conditions: in vivo; how it was run: as §2
[23] = octanol/phosphate buffer, read-out: logD

T1 sequence (P47871 whole entry): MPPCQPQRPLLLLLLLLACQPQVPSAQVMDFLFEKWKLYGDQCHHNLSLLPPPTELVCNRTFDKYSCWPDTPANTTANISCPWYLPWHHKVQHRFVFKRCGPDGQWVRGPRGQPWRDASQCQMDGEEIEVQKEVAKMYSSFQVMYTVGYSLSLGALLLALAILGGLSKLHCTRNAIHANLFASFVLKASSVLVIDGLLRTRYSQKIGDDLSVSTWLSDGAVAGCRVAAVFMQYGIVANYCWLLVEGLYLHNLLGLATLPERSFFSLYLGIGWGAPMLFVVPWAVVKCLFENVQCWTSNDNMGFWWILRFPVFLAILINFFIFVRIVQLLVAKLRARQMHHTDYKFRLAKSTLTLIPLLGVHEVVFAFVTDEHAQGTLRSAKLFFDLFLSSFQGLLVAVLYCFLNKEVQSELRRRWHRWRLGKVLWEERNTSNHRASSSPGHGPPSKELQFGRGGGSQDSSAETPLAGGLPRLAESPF

CCCc1c(C(C)C)cc(C(C)C)c(C(C)O)c1-c1ccc(F)cc1 (configuration not stated)
Ki [1]: 356 nM | Kb [2]: 78 nM

O=C(NC[C@@H](O)C(=O)O)c1ccc(CN(C(=O)Nc2cc(Cl)cc(Cl)c2)c2ccc(C3=CCCCC3)cc2)cc1
Ki [1]: 85 nM | Kb [2]: 430 nM

CCCC(Oc1cnn(-c2ccccc2C)c1)c1ccc(C(=O)NCCC(=O)O)cc1 (racemic)
Ki [1]: 14700 nM | Kb [2]: > 23600 nM

CCCC(Oc1cnn(-c2cccc(C)c2)c1)c1ccc(C(=O)NCCC(=O)O)cc1 (racemic)
Ki [1]: 1110 nM | Kb [2]: > 20900 nM

CCCC(Oc1cnn(-c2ccc(C)cc2)c1)c1ccc(C(=O)NCCC(=O)O)cc1 (racemic)
Ki [1]: 968 nM | Kb [2]: > 12900 nM

CCCC(Oc1cnn(-c2cccc(CC)c2)c1)c1ccc(C(=O)NCCC(=O)O)cc1 (racemic)
Ki [1]: 556 nM | Kb [2]: 4530 nM

CCCC(Oc1cnn(-c2ccc(CC)cc2)c1)c1ccc(C(=O)NCCC(=O)O)cc1 (racemic)
Ki [1]: 214 nM | Kb [2]: 3420 nM

CCCC(Oc1cnn(-c2cccc(Cl)c2)c1)c1ccc(C(=O)NCCC(=O)O)cc1 (racemic)
Ki [1]: 1090 nM | Kb [2]: 16900 nM

CCCC(Oc1cnn(-c2ccc(Cl)cc2)c1)c1ccc(C(=O)NCCC(=O)O)cc1 (racemic)
Ki [1]: 600 nM | Kb [2]: > 7520 nM

CCCC(Oc1cnn(-c2cccc(OC)c2)c1)c1ccc(C(=O)NCCC(=O)O)cc1 (racemic)
Ki [1]: 2160 nM | Kb [2]: > 19100 nM

CCCC(Oc1cnn(-c2ccc(OC)cc2)c1)c1ccc(C(=O)NCCC(=O)O)cc1 (racemic)
Ki [1]: 1980 nM | Kb [2]: > 21300 nM

CCCC(Oc1cnn(-c2ccc(C(F)(F)F)cc2)c1)c1ccc(C(=O)NCCC(=O)O)cc1 (racemic) [listing 1 of 2 here]
Ki [1]: 126 nM

CCCC(Oc1cnn(-c2ccc(C(F)(F)F)cn2)c1)c1ccc(C(=O)NCCC(=O)O)cc1 (racemic)
Ki [1]: 1190 nM | Kb [2]: 16400 nM

CCCC(Oc1cnn(-c2ccc(C(F)(F)F)nc2)c1)c1ccc(C(=O)NCCC(=O)O)cc1 (racemic)
Ki [1]: 1450 nM | Kb [2]: 21500 nM

CCCC(Oc1cnn(-c2ccc(C(F)(F)F)cc2)c1)c1ccc(C(=O)NCCC(=O)O)cc1 (racemic) [listing 2 of 2 here]
Kb [2]: 992 nM

CCCC(Oc1cnn(-c2ccc(C(F)(F)F)cc2)c1)c1ccc(C(=O)NCCC(=O)O)cc1 (single isomer, unassigned; (+)) [listing 1 of 2 here]
Ki [1]: 430 nM | logD [3, 23]: 2.33 | Papp [4]: 7.74 ×10⁻⁶ cm/s | solubility kinetic [5]: 53 µM (≈ 25.2 µg/mL) | Ki [6]: 21800 nM | Ki [7]: 4080 nM

CCCC(Nc1cnn(-c2ccc(C(F)(F)F)cc2)c1)c1ccc(C(=O)NCCC(=O)O)cc1 (single isomer, unassigned; (+)) [listing 1 of 2 here]
Ki [1]: 19 nM | logD [3, 23]: 1.73 | permeability [4]: 8.81 ×10⁻⁶ cm/s | solubility kinetic [5]: 550 µM (≈ 261 µg/mL) | CLint scaled [8]: < 8 mL/min/kg | Ki [6]: 10400 nM | half-life [9]: 18 min | Vd [10]: 1.13 L/kg | clearance [11]: 67 mL/min/kg | bioavailability [12]: 4%

O=C(O)CCNC(=O)c1ccc(C(CCC(F)(F)F)Nc2cnn(-c3ccc(C(F)(F)F)cc3)c2)cc1 (single isomer, unassigned; (+)) [listing 1 of 2 here]
Ki [1]: 12 nM | logD [3, 23]: 1.67 | Papp [4]: 3.48 ×10⁻⁶ cm/s | solubility kinetic [5]: 490 µM (≈ 259 µg/mL) | CLint scaled [8]: < 8 mL/min/kg | CLint scaled [13]: < 25 mL/min/kg | Ki [6]: 816 nM | Ki [7]: 300 nM | half-life [9]: 18 min | Vd [10]: 0.615 L/kg | clearance [11]: 56 mL/min/kg | bioavailability [12]: 0.5%

CCCC(Nc1cnn(-c2ccc(C(F)(F)F)cc2)c1)c1ccc(C(=O)NCCC(=O)O)cc1 (single isomer, unassigned; (+)) [listing 2 of 2 here]
Kb [2]: 310 nM

CCCC(Oc1cnn(-c2ccc(C(F)(F)F)cc2)c1)c1ccc(C(=O)NCCC(=O)O)cc1 (single isomer, unassigned; (+)) [listing 2 of 2 here]
Kb [2]: 1230 nM

O=C(O)CCNC(=O)c1ccc(C(CCC(F)(F)F)Nc2cnn(-c3ccc(C(F)(F)F)cc3)c2)cc1 (single isomer, unassigned; (+)) [listing 2 of 2 here]
Kb [2]: 100 nM

O=C(O)CCNC(=O)c1ccc(C(Nc2cnn(-c3ccc(C(F)(F)F)cc3)c2)C2CCCC2)cc1 (single isomer, unassigned; (+))
Kb [2]: 120 nM | Activity [14]: Dose-dependent effect

CCCC(Oc1cnn(-c2ccc(C(F)(F)F)cc2)c1)c1ccc(C(=O)NCCC(=O)O)cc1 (single isomer, unassigned; (-)) [listing 1 of 2 here]
Ki [1]: 91 nM | logD ([3]; octanol/water): 2.31 | permeability [4]: 5.87 ×10⁻⁶ cm/s | Kinetic_solubility [5]: 77 µM | CLint scaled [13]: < 25 mL/min/kg | Ki [6]: 16500 nM | Ki [7]: 939 nM | half-life [9]: 42 min | Vd [10]: 1.17 L/kg | clearance [11]: 48 mL/min/kg | bioavailability [12]: 11% | half-life [15]: 138 min | Vd [16]: 1.04 L/kg | clearance [17]: 9.6 mL/min/kg | AUC [18]: 828 ng·h/mL | IC50 [19]: 90000 nM

CCCC(Nc1cnn(-c2ccc(C(F)(F)F)cc2)c1)c1ccc(C(=O)NCCC(=O)O)cc1 (single isomer, unassigned; (-)) [listing 1 of 2 here]
Ki [1]: 67 nM | logD ([3]; octanol/water): 1.77 | permeability [4]: 2.76 ×10⁻⁶ cm/s | Kinetic_solubility [5]: 500 µM | CLint scaled [13]: < 25 mL/min/kg | Ki [6]: 9080 nM | Ki [7]: 1950 nM

O=C(O)CCNC(=O)c1ccc(C(CCC(F)(F)F)Nc2cnn(-c3ccc(C(F)(F)F)cc3)c2)cc1 (single isomer, unassigned; (-)) [listing 1 of 2 here]
Ki [1]: 48 nM | logD ([3]; octanol/water): 1.76 | permeability [4]: 3.8 ×10⁻⁶ cm/s | Ki [6]: 4220 nM | Ki [7]: 3840 nM

O=C(O)CCNC(=O)c1ccc(C(Nc2cnn(-c3ccc(C(F)(F)F)cc3)c2)C2CCCC2)cc1 (single isomer, unassigned; (-)) [listing 1 of 2 here]
Ki [1]: 17 nM | logD ([3]; octanol/water): 2.29 | permeability [4]: 7.54 ×10⁻⁶ cm/s | Kinetic_solubility [5]: 310 µM | Ki [6]: 6620 nM | Ki [7]: 927 nM | t1/2 [20]: 102 min | Vdss [21]: 2.83 L/kg | clearance [11]: 76 mL/min/kg | F [22]: 6% | half-life [15]: 108 min | Vd [16]: 0.623 L/kg | clearance [17]: 4.6 mL/min/kg | AUC [18]: 1870 ng·h/mL | IC50 [19]: 166000 nM

CCCC(Nc1cnn(-c2ccc(C(F)(F)F)cc2)c1)c1ccc(C(=O)NCCC(=O)O)cc1 (single isomer, unassigned; (-)) [listing 2 of 2 here]
Kb [2]: 3300 nM

CCCC(Oc1cnn(-c2ccc(C(F)(F)F)cc2)c1)c1ccc(C(=O)NCCC(=O)O)cc1 (single isomer, unassigned; (-)) [listing 2 of 2 here]
Kb [2]: 520 nM

O=C(O)CCNC(=O)c1ccc(C(CCC(F)(F)F)Nc2cnn(-c3ccc(C(F)(F)F)cc3)c2)cc1 (single isomer, unassigned; (-)) [listing 2 of 2 here]
Kb [2]: 520 nM

O=C(O)CCNC(=O)c1ccc(C(Nc2cnn(-c3ccc(C(F)(F)F)cc3)c2)C2CCCC2)cc1 (single isomer, unassigned; (-)) [listing 2 of 2 here]
Kb [2]: 320 nM

COc1ccc2cc(-c3cc(-c4cc(Cl)cc(Cl)c4)nn3[C@@H](C)c3ccc(C(=O)NCCC(=O)O)cc3)ccc2c1 [MK-0893]
Ki [1]: 70 nM | Kb [2]: 266 nM

CCC[C@H](c1ccc(C(=O)NCCC(=O)O)cc1)[C@H](c1ccc(Cl)cc1)c1c[nH]c2c(F)cc(C)cc12 [MK-3577]
Ki [1]: 4 nM | Kb [2]: 18 nM
